Test results published in paper PMC4463842 (Molecular Medicine Reports, 2015).

Experiments:
[1] = tested on: T2 cells pulsed with corresponding peptides; assay: LDH release cytotoxicity assay of peptide-specific CTLs; assay type: cell-based, human; details: effector to target cell ratio 100:1
Summary of the method: (§1)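 Effectors were CTLs from donor PBMCs after three rounds of peptide stimulation over 3 weeks. Targets were plated at 5,000/well at E:T 100:1, spun 250 × g 4 min, then co-cultured 4–6 h at 37°C, 5% CO2, in phenol red-free medium with 5% FBS. Supernatant LDH gave %cytotoxicity = (experimental − effector spontaneous − target spontaneous)/(target maximum − target spontaneous) ×100. Triplicate wells, three repeats.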

[2] = tested on: MCF-7 cells (HLA-A*0201+, EPS8+); assay: as above; assay type: cell-based, human; details: effector to target cell ratio 100:1, CTLs induced with peptide 10 µg/ml
Summary of the method: as §1

[3] = target: peptide-HLA-A*0201 complex (Homo sapiens, UniProt P04439, D140Y/D185E/D98H/E176V/E277Q/G131W/G231S/I119V/I121R/I166T/I218V/L300P/L318F/N151K/N90K/P208A/P217A/Q86G/Q94H/R138H/R169H/T345S); assay: BFA decay assay; assay type: binding; details: T2 cells loaded with 100 µM peptide, 37°C, time required for 50% reduction of the MFI value recorded at time 0

DC50 [3] [h]	Sequence	lysis rate of T2 cells loaded with the corresponding peptide ([1]; donor 1) [%]	lysis rate of T2 cells loaded with the corresponding peptide ([1]; donor 2) [%]	average lysis rate of MCF-7 cells ([2]; donor 1) [%]	average lysis rate of MCF-7 cells ([2]; donor 2) [%]
–	KLLDAKGKV [Peptide 92]	45.41±4.16	35.23±1.50	51.28±1.54	54.22±3.01
>8	QLAESVANV [Peptide 455]	–	–	–	–
>8	FLFTPLNMV [Peptide 360]	–	–	–	–
6 to 8	ILDDIEFFI [Peptide 276]	–	–	–	–
